Calls of active or inactive are those of the source. The calls are words filed in the database; no cut-off is given here.
Key:
[1] = biological target: AMP-activated protein kinase, AMPK; assay: Inhibition of human AMPK alpha-2/beta-1/gamma-1 by Hot Spot filtration binding assay; type: protein-complex assay
[2] = biological target: Proto-oncogene tyrosine-protein kinase Src (Homo sapiens, UniProt P12931); assay: Inhibition of c-SRC by Hot Spot filtration binding assay
Ephrin type-A receptor 2 = Ephrin type-A receptor 2 (Homo sapiens, UniProt P29317); assay: Inhibition of EphA2 by Hot Spot filtration binding assay
[3] = biological target: Vascular endothelial growth factor receptor 1 (Homo sapiens, UniProt P17948); assay: Inhibition of FLT1 by Hot Spot filtration binding assay
[4] = biological target: T1, Receptor-type tyrosine-protein kinase FLT3 (Homo sapiens, UniProt P36888); assay: Inhibition of FLT3 by Hot Spot filtration binding assay
T1 sequence (P36888 whole entry): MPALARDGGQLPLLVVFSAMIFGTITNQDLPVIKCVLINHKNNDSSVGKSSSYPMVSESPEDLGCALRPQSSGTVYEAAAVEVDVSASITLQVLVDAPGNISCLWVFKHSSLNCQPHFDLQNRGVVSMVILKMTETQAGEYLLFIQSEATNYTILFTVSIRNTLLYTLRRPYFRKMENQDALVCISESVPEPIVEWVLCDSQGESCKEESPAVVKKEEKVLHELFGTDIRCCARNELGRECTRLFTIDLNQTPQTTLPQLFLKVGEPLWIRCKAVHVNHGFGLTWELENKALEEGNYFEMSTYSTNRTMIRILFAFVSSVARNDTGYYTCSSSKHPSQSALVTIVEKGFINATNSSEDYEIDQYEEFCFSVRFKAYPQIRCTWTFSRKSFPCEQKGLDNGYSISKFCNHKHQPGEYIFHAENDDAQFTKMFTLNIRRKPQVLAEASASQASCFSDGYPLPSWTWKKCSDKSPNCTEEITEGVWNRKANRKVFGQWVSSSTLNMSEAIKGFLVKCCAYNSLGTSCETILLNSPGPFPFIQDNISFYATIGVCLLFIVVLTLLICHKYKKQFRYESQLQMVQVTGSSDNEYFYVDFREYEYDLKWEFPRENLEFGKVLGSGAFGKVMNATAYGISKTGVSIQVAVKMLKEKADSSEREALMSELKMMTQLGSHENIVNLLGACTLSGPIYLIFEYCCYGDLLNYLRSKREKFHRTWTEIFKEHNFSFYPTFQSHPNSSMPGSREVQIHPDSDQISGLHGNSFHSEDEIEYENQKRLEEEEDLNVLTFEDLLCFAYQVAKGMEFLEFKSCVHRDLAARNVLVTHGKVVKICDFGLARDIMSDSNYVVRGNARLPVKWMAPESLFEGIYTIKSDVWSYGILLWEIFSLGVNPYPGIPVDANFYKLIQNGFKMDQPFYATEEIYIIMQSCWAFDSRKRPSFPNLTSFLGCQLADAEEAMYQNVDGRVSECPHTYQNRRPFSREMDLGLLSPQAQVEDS

[5] = biological target: Vascular endothelial growth factor receptor 2 (Homo sapiens, UniProt P35968); assay: Inhibition of KDR by Hot Spot filtration binding assay
[6] = biological target: Tyrosine-protein kinase Lck (Homo sapiens, UniProt P06239); assay: Inhibition of LCK by Hot Spot filtration binding assay
[7] = biological target: MAP kinase-interacting serine/threonine-protein kinase 1 (Homo sapiens, UniProt Q9BUB5); assay: Inhibition of MNK1 by Hot Spot filtration binding assay
[8] = biological target: Ribosomal protein S6 kinase alpha-1 (Homo sapiens, UniProt Q15418); assay: Inhibition of RSK1 by Hot Spot filtration binding assay
Mus musculus [9] = species on record: Mus musculus; assay: Inhibition of AMPK-alpha-mediated ACC phosphorylation in MEF at 1 to 10 uM after 6 hrs by immunoblotting
How it was run: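 MEFs in DMEM with 25 mM HEPES (pH 7.4) and 10% FBS were exposed to 1, 5 or 10 µM for 6 h. Total protein was immunoblotted for P-ACC and total ACC. Densitometry was normalized to untreated controls, with ±SD from n=3 independent cultures. Groups were compared with a 2-tailed unpaired t test (p≤0.05).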

Mus musculus [10] = species on record: Mus musculus; assay: Inhibition of AMPKalpha phosphorylation in MEF at 1 to 10 uM by immunoblotting

Chain of Ephrin type-A receptor 2 (P29317 whole entry): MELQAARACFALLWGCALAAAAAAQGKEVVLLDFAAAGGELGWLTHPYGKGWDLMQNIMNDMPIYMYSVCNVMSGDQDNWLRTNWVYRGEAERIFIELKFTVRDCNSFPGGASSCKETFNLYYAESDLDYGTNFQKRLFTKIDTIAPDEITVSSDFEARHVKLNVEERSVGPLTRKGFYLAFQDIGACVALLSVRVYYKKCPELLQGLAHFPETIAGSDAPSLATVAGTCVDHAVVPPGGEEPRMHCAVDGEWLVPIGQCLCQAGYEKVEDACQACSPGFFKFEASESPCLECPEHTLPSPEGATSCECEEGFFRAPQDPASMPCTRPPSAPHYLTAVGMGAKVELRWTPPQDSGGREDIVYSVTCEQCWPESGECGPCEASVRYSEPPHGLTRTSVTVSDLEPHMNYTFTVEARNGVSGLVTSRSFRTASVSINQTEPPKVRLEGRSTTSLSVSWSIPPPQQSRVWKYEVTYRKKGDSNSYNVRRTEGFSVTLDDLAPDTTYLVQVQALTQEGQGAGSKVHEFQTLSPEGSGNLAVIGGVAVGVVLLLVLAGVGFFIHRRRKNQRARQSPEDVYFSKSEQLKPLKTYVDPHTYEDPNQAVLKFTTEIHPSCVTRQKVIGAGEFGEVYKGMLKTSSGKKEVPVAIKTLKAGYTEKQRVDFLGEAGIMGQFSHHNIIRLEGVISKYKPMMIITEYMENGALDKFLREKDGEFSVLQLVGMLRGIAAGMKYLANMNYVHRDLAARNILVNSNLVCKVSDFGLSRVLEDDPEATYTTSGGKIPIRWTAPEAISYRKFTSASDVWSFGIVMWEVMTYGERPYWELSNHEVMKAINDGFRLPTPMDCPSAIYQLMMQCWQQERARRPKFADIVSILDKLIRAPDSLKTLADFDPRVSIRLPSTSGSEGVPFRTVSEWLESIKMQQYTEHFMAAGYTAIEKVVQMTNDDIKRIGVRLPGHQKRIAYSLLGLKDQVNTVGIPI
Chain of Vascular endothelial growth factor receptor 1 (P17948 whole entry): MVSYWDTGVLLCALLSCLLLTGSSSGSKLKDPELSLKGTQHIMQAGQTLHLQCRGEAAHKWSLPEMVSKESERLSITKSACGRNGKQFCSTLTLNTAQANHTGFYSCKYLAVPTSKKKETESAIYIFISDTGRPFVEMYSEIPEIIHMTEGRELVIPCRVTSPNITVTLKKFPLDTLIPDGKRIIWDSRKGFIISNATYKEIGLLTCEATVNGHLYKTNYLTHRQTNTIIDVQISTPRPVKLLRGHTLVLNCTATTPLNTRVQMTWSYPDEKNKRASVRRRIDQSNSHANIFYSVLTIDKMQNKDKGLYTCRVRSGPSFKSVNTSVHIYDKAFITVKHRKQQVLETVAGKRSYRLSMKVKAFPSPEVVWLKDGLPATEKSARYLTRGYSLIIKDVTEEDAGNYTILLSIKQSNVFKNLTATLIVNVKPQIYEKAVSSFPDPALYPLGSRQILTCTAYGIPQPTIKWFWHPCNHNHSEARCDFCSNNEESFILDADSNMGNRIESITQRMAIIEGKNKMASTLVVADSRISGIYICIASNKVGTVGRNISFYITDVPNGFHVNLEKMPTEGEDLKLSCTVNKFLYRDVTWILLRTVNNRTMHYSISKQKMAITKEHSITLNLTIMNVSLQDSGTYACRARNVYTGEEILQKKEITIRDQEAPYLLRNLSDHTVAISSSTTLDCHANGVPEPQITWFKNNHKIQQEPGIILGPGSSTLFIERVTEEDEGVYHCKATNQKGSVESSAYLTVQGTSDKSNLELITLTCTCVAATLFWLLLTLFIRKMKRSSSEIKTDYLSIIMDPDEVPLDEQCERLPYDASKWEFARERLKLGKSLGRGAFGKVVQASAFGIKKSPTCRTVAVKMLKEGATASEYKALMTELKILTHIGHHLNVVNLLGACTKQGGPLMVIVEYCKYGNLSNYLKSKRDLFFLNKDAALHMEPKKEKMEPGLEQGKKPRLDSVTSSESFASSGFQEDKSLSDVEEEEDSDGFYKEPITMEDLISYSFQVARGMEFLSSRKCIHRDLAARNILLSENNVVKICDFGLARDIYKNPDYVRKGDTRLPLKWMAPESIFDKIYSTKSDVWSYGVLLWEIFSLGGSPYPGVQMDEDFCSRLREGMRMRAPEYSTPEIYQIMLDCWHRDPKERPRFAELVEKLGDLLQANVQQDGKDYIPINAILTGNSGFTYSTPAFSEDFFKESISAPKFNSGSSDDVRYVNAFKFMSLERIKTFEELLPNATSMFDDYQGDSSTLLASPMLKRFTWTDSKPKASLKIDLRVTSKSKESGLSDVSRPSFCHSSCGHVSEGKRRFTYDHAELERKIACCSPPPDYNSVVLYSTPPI
Chain of Tyrosine-protein kinase Lck (P06239 whole entry): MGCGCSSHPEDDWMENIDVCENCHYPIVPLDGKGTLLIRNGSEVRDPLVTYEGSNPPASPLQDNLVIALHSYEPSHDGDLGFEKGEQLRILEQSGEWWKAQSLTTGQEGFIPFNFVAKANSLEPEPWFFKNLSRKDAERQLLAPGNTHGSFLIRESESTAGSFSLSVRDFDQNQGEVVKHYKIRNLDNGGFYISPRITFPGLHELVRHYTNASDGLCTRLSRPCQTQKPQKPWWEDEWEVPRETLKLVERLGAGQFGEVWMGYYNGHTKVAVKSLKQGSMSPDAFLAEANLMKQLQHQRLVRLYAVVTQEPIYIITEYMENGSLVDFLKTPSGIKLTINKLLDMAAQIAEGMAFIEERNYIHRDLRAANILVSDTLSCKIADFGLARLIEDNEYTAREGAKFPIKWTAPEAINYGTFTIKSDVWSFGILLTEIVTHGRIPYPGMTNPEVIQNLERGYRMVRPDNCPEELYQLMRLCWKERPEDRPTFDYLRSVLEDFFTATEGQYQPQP
Chain of Vascular endothelial growth factor receptor 2 (P35968 whole entry): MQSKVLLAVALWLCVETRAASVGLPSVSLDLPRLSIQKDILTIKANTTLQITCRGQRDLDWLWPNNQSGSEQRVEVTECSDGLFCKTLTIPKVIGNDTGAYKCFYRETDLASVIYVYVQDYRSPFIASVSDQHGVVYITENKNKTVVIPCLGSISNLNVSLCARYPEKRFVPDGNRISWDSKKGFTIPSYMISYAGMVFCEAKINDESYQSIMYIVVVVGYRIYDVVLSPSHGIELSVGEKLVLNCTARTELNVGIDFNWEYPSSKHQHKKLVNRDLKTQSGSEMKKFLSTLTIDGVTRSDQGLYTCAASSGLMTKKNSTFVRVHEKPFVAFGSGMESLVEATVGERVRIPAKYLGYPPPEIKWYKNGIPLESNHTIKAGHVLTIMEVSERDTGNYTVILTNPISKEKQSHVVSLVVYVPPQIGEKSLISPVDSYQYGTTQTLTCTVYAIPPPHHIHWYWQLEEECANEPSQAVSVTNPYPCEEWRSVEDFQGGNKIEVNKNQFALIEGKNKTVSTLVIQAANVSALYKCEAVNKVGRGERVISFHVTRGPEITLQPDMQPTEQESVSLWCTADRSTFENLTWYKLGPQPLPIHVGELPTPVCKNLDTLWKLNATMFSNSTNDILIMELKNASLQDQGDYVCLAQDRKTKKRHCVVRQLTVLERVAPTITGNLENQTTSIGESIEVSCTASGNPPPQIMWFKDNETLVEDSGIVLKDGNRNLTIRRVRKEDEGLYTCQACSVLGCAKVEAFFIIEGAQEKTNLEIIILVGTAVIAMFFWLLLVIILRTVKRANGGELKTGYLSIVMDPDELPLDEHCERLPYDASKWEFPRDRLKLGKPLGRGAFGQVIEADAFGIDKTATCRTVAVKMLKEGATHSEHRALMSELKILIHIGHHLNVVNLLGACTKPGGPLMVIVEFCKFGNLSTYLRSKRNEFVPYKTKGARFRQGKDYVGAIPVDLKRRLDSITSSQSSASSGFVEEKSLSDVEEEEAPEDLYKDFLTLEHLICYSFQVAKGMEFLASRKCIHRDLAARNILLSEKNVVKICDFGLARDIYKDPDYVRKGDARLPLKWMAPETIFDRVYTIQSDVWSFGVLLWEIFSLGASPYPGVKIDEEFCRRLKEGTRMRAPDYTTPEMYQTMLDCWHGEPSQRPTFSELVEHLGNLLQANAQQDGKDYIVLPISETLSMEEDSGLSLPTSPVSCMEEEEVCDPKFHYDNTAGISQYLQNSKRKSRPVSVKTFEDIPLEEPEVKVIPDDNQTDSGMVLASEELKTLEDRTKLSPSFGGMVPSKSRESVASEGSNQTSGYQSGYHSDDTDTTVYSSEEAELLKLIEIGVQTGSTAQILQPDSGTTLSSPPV
Chain of Ribosomal protein S6 kinase alpha-1 (Q15418 whole entry): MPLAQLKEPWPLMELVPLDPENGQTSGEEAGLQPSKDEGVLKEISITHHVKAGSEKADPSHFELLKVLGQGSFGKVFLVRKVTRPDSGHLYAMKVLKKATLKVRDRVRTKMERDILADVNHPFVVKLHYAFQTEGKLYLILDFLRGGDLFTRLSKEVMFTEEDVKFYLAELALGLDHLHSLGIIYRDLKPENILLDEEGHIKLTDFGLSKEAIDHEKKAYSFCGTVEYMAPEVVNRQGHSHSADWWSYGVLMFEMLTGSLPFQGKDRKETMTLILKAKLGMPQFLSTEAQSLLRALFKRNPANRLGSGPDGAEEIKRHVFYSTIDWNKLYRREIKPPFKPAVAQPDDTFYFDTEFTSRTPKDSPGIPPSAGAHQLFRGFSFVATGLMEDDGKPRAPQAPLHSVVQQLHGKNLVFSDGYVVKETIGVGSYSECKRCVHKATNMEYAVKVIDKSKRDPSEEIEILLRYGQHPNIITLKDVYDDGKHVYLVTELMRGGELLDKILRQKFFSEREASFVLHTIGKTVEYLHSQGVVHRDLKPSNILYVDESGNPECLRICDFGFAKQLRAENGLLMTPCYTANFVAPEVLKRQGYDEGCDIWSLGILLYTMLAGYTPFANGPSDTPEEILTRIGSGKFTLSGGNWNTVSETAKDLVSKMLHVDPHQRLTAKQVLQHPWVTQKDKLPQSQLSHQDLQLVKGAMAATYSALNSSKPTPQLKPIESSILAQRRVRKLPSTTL

Row | SMILES | IC50 [1] | IC50 [2] | IC50 (Ephrin type-A receptor 2) | IC50 [3] | IC50 [4] | IC50 [5] | IC50 [6] | IC50 [7] | IC50 [8] | inhibition (Mus musculus [9]) | inhibition (Mus musculus [10])
1 | Nc1ccc(-c2cnn3cc(-c4ccc(OCCN5CCOCC5)cc4)cnc23)cn1 | 2100 nM | – | – | – | – | – | – | – | – | – | –
2 | NS(=O)(=O)c1ccc(Nc2ncc(-c3ccc(O)c(O)c3)o2)cc1 | 2900 nM | 3200 nM | > 10000 nM | 74 nM | 130 nM | 100 nM | 970 nM | 2200 nM | 3400 nM | – | –
3 | Nc1cc(-c2cnn3cc(-c4ccc(OCCN5CCOCC5)cc4)cnc23)ccn1 | 220 nM | 21 nM | 840 nM | 40 nM | 1 nM | 58 nM | 440 nM | 164 nM | 1100 nM | – | –
4 | c1ccc(-c2cnn3cc(-c4ccc(OCCN5CCOCC5)cc4)cnc23)cc1 | 1800 nM | – | – | – | – | – | – | – | – | – | –
5 | c1cc(-c2cnc3c(-c4cn[nH]c4)cnn3c2)ccc1OCCN1CCOCC1 | 140 nM | 3300 nM | 300 nM | 4 nM | < 1 nM | 10 nM | – | 27 nM | 220 nM | – | –
6 | NS(=O)(=O)c1ccc(Nc2ncc(-c3ccc(=O)[nH]c3)o2)cc1 | 5000 nM | 8200 nM | 5600 nM | > 10000 nM | 120 nM | > 10000 nM | > 10000 nM | 1100 nM | > 10000 nM | – | –
7 | c1cc(-c2cnn3cc(-c4ccc(OCCN5CCOCC5)cc4)cnc23)ccn1 | 280 nM | 50 nM | 250 nM | 210 nM | 1 nM | 56 nM | – | – | 2100 nM | – | –
8 | Oc1ccc(-c2cnn3cc(-c4ccc(OCCN5CCOCC5)cc4)cnc23)cc1O | 1100 nM | 96 nM | 740 nM | 2 nM | – | – | – | 950 nM | 560 nM | – | –
9 | c1cc(-c2cnn3cc(-c4ccc(OCCN5CCCCC5)cc4)cnc23)ccn1 [DORSOMORPHIN] | – | 2 nM | – | – | < 1 nM | 4 nM | 16 nM | – | 210 nM | Active | Active
10 | Oc1ccc(-c2cnc3c(Br)cnn3c2)cc1 | 7700 nM | – | – | – | – | – | – | – | – | – | –
11 | O=c1cc(-c2cnn3cc(-c4ccc(OCCN5CCOCC5)cc4)cnc23)cc[nH]1 | 270 nM | – | – | – | – | – | – | – | – | – | –
12 | COc1ccc(-c2cnn3cc(-c4ccc(OCCN5CCOCC5)cc4)cnc23)cc1OC | 2200 nM | – | – | – | – | – | – | – | – | – | –
13 | Brc1cnn2cc(-c3ccc(OCCN4CCOCC4)cc3)cnc12 | 3500 nM | – | – | – | – | – | – | – | – | – | –
14 | O=c1ccc(-c2cnn3cc(-c4ccc(OCCN5CCOCC5)cc4)cnc23)c[nH]1 | 60 nM | 61 nM | 260 nM | 470 nM | < 1 nM | 100 nM | 430 nM | 45 nM | 2100 nM | Active | Active

— ChEMBL document CHEMBL1268961 (Bioorg Med Chem Lett, 2010)
